Data on 18 compounds can be found in ChEMBL document CHEMBL4406854, “Synthesis and in-vitro anti-HIV-1 evaluation of novel pyrazolo[4,3-c]pyridin-4-one derivatives” (Eur J Med Chem, 2019).

The test system of data set [1] is Human immunodeficiency virus 1. The data set is described as follows: Antiviral activity against HIV1 UG070 infected in human TZM-bl cells incubated for 48 hrs by bright Glo-luciferase reporter gene assay. It counts as functional, organism-based. As to conditions: Human immunodeficiency virus 1, UG070, TZM-bl. In a few lines: (§1)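 TZM-bl cells (10^4/well, seeded the day before) were infected with pre-titrated HIV-1 VB59 or UG070 stocks for 2 h. Serial two-fold dilutions at sub-toxic concentrations were then added, with AZT as control, for 48 h. Britelite plus luciferase substrate was added and RLU measured. IC50 was derived from percent inhibition against infected untreated and uninfected controls.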
On the technique in general: In a reporter assay the amount or activity of a reporter protein is the signal.

The subject of data set [2] is Human immunodeficiency virus 1. Put plainly: Antiviral activity against HIV1 VB59 infected in human TZM-bl cells incubated for 48 hrs by bright Glo-luciferase reporter gene assay. Format: functional, organism-based. As to conditions: Human immunodeficiency virus 1, VB59, TZM-bl. In a few lines:
as §1

Data set [3] in a line: Therapeutic index, ratio of CC50 for human TZM-bl cells to IC50 for antiviral activity against HIV1 VB59 infected in human TZM-bl cells. It counts as toxicity, cell-based. Particulars: read-out: Ratio CC50/IC50. In outline:
(§2)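 TI = CC50/IC50. CC50 came from 48 h MTT viability of TZM-bl cells. IC50 came from 48 h luciferase read-out in TZM-bl cells infected for 2 h with HIV-1 UG070 or VB59 and then treated with two-fold dilutions at sub-toxic concentrations.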

Data set [4] is described as follows: Cytotoxicity against human TZM-bl cells assessed as reduction in cell viability incubated for 48 hrs by MTT assay. It counts as cell-based. In a few lines: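 TZM-bl cells (10^4/well) were seeded overnight at 37 °C in humidified 5% CO2. Serial two-fold dilutions were added, with AZT as control, for 48 h. Viability was read by MTT, and CC50 (concentration leaving 50% of cells viable) was obtained by non-linear regression.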

Data set [5] in a line: Therapeutic index, ratio of CC50 for human TZM-bl cells to IC50 for antiviral activity against HIV1 UG070 infected in human TZM-bl cells. As to conditions: read-out: Ratio CC50/IC50. Format: toxicity, cell-based. In outline:
as §2

Data set [6] can be described thus: Cytotoxicity against human PBMC cells assessed as reduction in cell viability incubated for 5 days by MTT assay. Format: cell-based. In outline: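 PBMCs (0.2×10^6 cells/well) were activated with PHA-p (5 µg/mL) and IL-2 (5 U/mL) and exposed to serial two-fold compound dilutions at 37 °C, 5% CO2, for 5 days. Viability was measured by MTT and CC50 calculated.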
On the technique in general: Formazan colour is commonly taken as a measure of viable cells.

Data set [7] can be described thus: Therapeutic index, ratio of CC50 for human TZM-bl cells to IC50 for antiviral activity against HIV1 N119 infected in human TZM-bl cells. It counts as toxicity, cell-based. Particulars: read-out: Ratio CC50/IC50. In outline:
(§3)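 TI = CC50/IC50. CC50 came from TZM-bl cells (10^4/well) exposed to serial two-fold dilutions for 48 h at 37 °C, 5% CO2, with MTT viability and non-linear regression fitting. IC50 came from TZM-bl cells infected 2 h, treated with sub-toxic two-fold dilutions for 48 h, with luciferase RLU read-out.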

The nature of data set [8]: Therapeutic index, ratio of CC50 for human PBMC cells to IC50 for antiviral activity against HIV1 VB51 infected in human PBMC cells.
The test system of data set [9] is Human immunodeficiency virus 1. Put plainly: Antiviral activity against HIV1 NARI-DR infected in human TZM-bl cells incubated for 48 hrs by bright Glo-luciferase reporter gene assay. It counts as functional, organism-based. Particulars: Human immunodeficiency virus 1, NARI-DR. In a few lines:
(§4)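 TZM-bl cells (HeLa-derived, expressing CD4/CXCR4/CCR5, with an LTR-driven luciferase reporter) were seeded at 10^4 cells/well overnight. Cells were infected with pre-titrated virus for 2 h, then given serial two-fold dilutions of sub-toxic compound concentrations and incubated 48 h. Luciferase substrate was added and RLU read. IC50 was taken from percent inhibition versus infected untreated controls. NVP and AZT served as controls.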

The subject of data set [10] is Human immunodeficiency virus 1. Put plainly: Antiviral activity against HIV1 92/BR/018 infected in human TZM-bl cells incubated for 48 hrs by bright Glo-luciferase reporter gene assay. It counts as functional, organism-based. Particulars: Human immunodeficiency virus 1, 92/BR/018, TZM-bl. In a few lines:
as §4

Data set [11] concerns Human immunodeficiency virus 1. Put plainly: Antiviral activity against HIV1 VB51 infected in human PBMC cells incubated for 5 days by bright Glo-luciferase reporter gene assay. Format: functional, organism-based. As to conditions: Human immunodeficiency virus 1, VB51, 120 h. In a few lines: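 PBMCs (0.2×10^6 cells/well) were activated with PHA-p (5µg/mL) and IL-2 (5U/mL). Sub-toxic concentrations, chosen from a 5-day MTT CC50 at 37 °C in 5% CO2, were used against R5-tropic HIV-1 VB51.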

Data set [12] deals with Human immunodeficiency virus 1. The data set is described as follows: Antiviral activity against HIV1 N119 infected in human TZM-bl cells incubated for 48 hrs by bright Glo-luciferase reporter gene assay. It counts as functional, organism-based. Particulars: Human immunodeficiency virus 1, N119, TZM-bl. In a few lines: as §4
Data set [13] can be described thus: Therapeutic index, ratio of CC50 for human TZM-bl cells to IC50 for antiviral activity against HIV1 92/BR/018 infected in human TZM-bl cells. Format: toxicity, cell-based. Particulars: read-out: Ratio CC50/IC50. In outline:
as §3

Data set [14] can be described thus: Therapeutic index, ratio of CC50 for human TZM-bl cells to IC50 for antiviral activity against HIV1 NARI-DR infected in human TZM-bl cells. It counts as toxicity, cell-based. As to conditions: read-out: Ratio CC50/IC50. In a few lines: as §3
Data set [15] concerns Human immunodeficiency virus 1. Put plainly: Antiviral activity against HIV1 NL4.3 infected in human TZM-bl cells measured upto 3 hrs by bright Glo-luciferase reporter gene assay. Format: functional, organism-based. In a few lines: (§5)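 Time-of-addition: TZM-bl cells seeded at 10^4 cells/well and incubated overnight, then infected with HIV-1 NL4.3 (400 TCID50) in complete DMEM containing […] DEAE-dextran. Compounds and reference antiretrovirals were applied at five times their IC50 at 0, 1, 2, 3, 4, 6, 8, 10, 18 and 24 h post infection. Luciferase (RLU) was read 48 h post infection, in triplicate, as mean±SD.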

For data set [16], the system named is Human immunodeficiency virus 1. Put plainly: Antiviral activity against HIV1 NL4.3 infected in human TZM-bl cells measured upto 10 hrs by bright Glo-luciferase reporter gene assay. It counts as functional, organism-based. In a few lines:
as §5

Each structure is given as a SMILES string. Calls of active or inactive are those of the source. The rule behind the calls is not given here.

Regarding `Cc1cc2c(cnn2-c2ccccc2)c(=O)[nH]1`, the IC50 (usually the midpoint of a concentration-inhibition curve) in data set [1] turned out to be 444 µM; in [2], 121 µM. For the same compound, in data set [3], the selectivity ratio turned out to be 5.86. Besides, the CC50 (commonly the concentration at which the toxic effect on the cells reaches its halfway point) at 48 h in [4] amounted to 708 µM.

On to `Cc1ccc(-n2ncc3c(=O)[nH]c(C)cc32)cc1`, for which the IC50 in [1] amounted to 229 µM; in [2], 58.1 µM. The values for the selectivity ratio in data set [3] and in data set [5] were 6.6 and 1.67, respectively. In addition, in data set [4], the CC50 at 48 h worked out at 383 µM.

Turning to `COc1cccc(-n2ncc3c(=O)[nH]c(C)cc32)c1`, the IC50 in data set [1] was more than 196 µM; in [2], 247 µM. Moreover, the selectivity ratio in data set [3] is 2.24. Moreover, in [4], the CC50 at 48 h was 553 µM.

Compound `Cc1cc2c(cnn2-c2ccc(C(F)(F)F)cc2)c(=O)[nH]1` came in with an IC50 in data set [2] of more than 171 µM. Moreover, the CC50 at 48 h in data set [4] worked out at 100 µM.

In [2], `Cc1cc2c(cnn2-c2cccc(F)c2)c(=O)[nH]1` returned an IC50 of more than 206 µM. Besides, the CC50 at 48 h in data set [4] turned out to be 159 µM.

For the compound `Cc1cc2c(cnn2-c2cccc(Br)c2)c(=O)[nH]1`, the IC50 in data set [2] stood at 139 µM. In [3], the selectivity ratio stood at 0.52. In addition, the CC50 at 48 h in data set [4] came out at 72.6 µM.

For `Cc1cn([C@H]2C[C@H](N=[N+]=[N-])[C@@H](CO)O2)c(=O)[nH]c1=O` [ZIDOVUDINE], the CC50 at 120 h in data set [6] was determined as 1070 µM. The CC50 at 48 h in data set [4] worked out at 872 µM.

In data set [2], `Cc1cc2c(cnn2-c2cccc(C(F)(F)F)c2)c(=O)[nH]1` had an IC50 of 128 µM. For the same compound, the 50% cytotoxic concentration (CC50) at 48 h in data set [4] turned out to be 34.1 µM.

On to `Cc1ccnc2c1NC(=O)c1cccnc1N2C1CC1` [NEVIRAPINE], for which, in data set [6], the CC50 at 120 h turned out to be 1000 µM. Further, the selectivity ratio in data set [7] was 4.3; in data set [8] it was 5280; in [13] it was 1990; in [14], 2.6. Also, the IC50 in data set [9] turned out to be 232 µM; in data set [10], 0.3 µM; in data set [11], 0.19 µM; in data set [12] it was 140 µM.

Regarding `Cc1cc2c(cnn2-c2cc(F)cc(F)c2)c(=O)[nH]1`, in data set [2], the IC50 is more than 192 µM. The CC50 at 48 h in data set [4] was 130 µM.

On to `Cc1cc2c(cnn2-c2ccc(C)c(C)c2)c(=O)[nH]1`, for which the IC50 in data set [2] is 126 µM. In data set [3], the selectivity ratio was 0.74. In [4], the 50% cytotoxic concentration (CC50) at 48 h came out at 93.4 µM.

`Cc1cc2c(cnn2-c2cc(Cl)cc(Cl)c2)c(=O)[nH]1` yielded an IC50 in data set [2] of more than 171 µM. For the same compound, the CC50 at 48 h in data set [4] was 93.5 µM.

Consider `Cc1cc2c(cnn2-c2ccc(Cl)cc2)c(=O)[nH]1`, for which the IC50 in [2] was more than 193 µM. The CC50 at 48 h in [4] is 260 µM.

`Cc1cc2c(cnn2-c2ccc(C(C)(C)C)cc2)c(=O)[nH]1` displayed a half-maximal inhibitory concentration (IC50) in data set [2] of more than 178 µM. In addition, the CC50 at 48 h in [4] was found to be 45.9 µM.

`Cc1cc2c(cnn2-c2ccc(Br)cc2)c(=O)[nH]1`: in data set [2], the 50% inhibitory concentration (IC50) amounted to 138 µM. Also, the selectivity ratio in data set [3] worked out at 0.58. In addition, in data set [4], the CC50 at 48 h amounted to 79.8 µM.

As for `Cc1cc(C)cc(-n2ncc3c(=O)[nH]c(C)cc32)c1`, in [6], the half-maximal cytotoxic concentration (CC50) at 120 h was 592 µM. Further, the selectivity ratio worked out at 210 in data set [7]; 68 in [8]; 185 in [3]; 243 in data set [5]; 91 in [13]; 268 in data set [14]. The IC50 in data set [9] worked out at 2.53 µM; in [10] it was 7.42 µM; in data set [1] it was 2.79 µM; in [11], 8.65 µM; in [12], 3.24 µM; in data set [2], 3.67 µM. Besides, the result in data set [15] and in data set [16] was Active. Moreover, the CC50 at 48 h in data set [4] is 679 µM.

`Cc1cc2c(cnn2-c2ccc(Cl)c(Cl)c2)c(=O)[nH]1` yielded a concentration for half-maximal inhibition (IC50) in data set [2] of more than 171 µM. The CC50 at 48 h in data set [4] was determined as 93.5 µM.

In turn, `Cc1cc2c(cnn2-c2ccc(F)c(F)c2)c(=O)[nH]1` yielded an IC50 in data set [2] of more than 192 µM. In addition, the CC50 at 48 h in data set [4] was 133 µM.
